A selection: hits, their analogues and other compounds. The true share with any hit is near 2.5%.
EP2 antag: inhibitors of human EP2 prostaglandin E2 receptor; C6 glioma cells expressing human EP2, cAMP TR-FRET; cells stimulated with saturating PGE2; AID 1422; inhibition, % at 25 µM; hit rate 0.52% among 260,000;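 active = percent inhibition above 40 after rounding to a whole number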;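 note: rat C6 glioma host cells with rolipram phosphodiesterase inhibitor present; the protocol text gives 20 µM as final concentration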
Target sequence (P43116 whole entry, looked up): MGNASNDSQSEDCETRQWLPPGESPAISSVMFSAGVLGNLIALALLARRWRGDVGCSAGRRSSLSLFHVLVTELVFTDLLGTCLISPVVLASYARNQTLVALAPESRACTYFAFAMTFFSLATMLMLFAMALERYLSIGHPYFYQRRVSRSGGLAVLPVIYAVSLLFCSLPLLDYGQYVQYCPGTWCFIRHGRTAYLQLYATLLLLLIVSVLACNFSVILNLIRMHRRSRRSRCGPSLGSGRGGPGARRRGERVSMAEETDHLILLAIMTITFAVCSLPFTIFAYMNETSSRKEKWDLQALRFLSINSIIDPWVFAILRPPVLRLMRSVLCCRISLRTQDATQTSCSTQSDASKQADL
PHOSPHO1 block: PHOSPHO1 (human) inhibition; recombinant PHOSPHO1, absorbance phosphatase assay; hit rate 1.1% among 290,000; inhibition, % at 13.3 µM; Q8TCT1; in the data active = inhibition above about 60%
PfGluPho inh: PfG6PD (Plasmodium falciparum) enzyme inhibition; PfGluPho enzyme, NADPH resazurin-diaphorase fluorescence; inhibition, % at 20 µM; hit rate 0.78% among 350,000;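 active = inhibition reaching at least a set limit at 20 µM in the primary screen, cut at about 59% in these data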;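 note: 0% = DMSO wells with substrate and 100% = DMSO wells lacking glucose-6-phosphate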
Tb hexokinase: T. brucei hexokinase 1 inhibition; recombinant TbHK1, G6PDH-coupled NADH A340; inhibition, % at 10 µM; hit rate 0.11% among 220,000;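 active = inhibition of 50% or more in the single-dose primary screen; inactive = inhibition below 50%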
EP2 modulator: modulators of human EP2 prostaglandin E2 receptor | induction, % at 25 µM | hit rate 0.83% among 260,000 | P43116 | AID 940 | EP2-expressing cells, cAMP HTRF FRET, PGE2 co-stimulation;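 active = compounds whose cAMP rise, as percent of the full-agonist control response, exceeds 60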;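 note: rat C6 glioma line stably carrying human EP2 under a CMV promoter; the protocol text gives 20 µM as final concentration; 100% = response of wells given 1 µM PGE2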
HKDC1 inh: HKDC1 (human) hexokinase inhibition | AID 493160 | inhibition, % at 20 µM | recombinant HKDC1, G6PDH/diaphorase resazurin coupled fluorescence | Q2TB90 | hit rate 0.16% among 340,000;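 active = inhibition above about 35% when tested at 20 µM, limit read from the data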;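 note: plate controls were DMSO wells with enzyme for no effect and DMSO wells lacking enzyme for full effect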
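System: Recombinant HKDC1 hexokinase | Amount: HKDC1 at 5 µg/mL | Reagent: Glucose with 1 mM ATP | Doses: Single 20 µM dose | Incubation: Reaction time 90 min, room temperature, protected from light | Signal: Coupled resazurin fluorescence, excitation 525 nm, emission 613 nm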
* marks the source's active call; other numbers are inactive results; / = no result given.

SMILES	EP2 antag	PHOSPHO1 block	PfGluPho inh	Tb hexokinase	EP2 modulator	HKDC1 inh
CSc1ccccc1NC(=O)CN(C)CC(=O)NCc1ccccc1	-1	3	-5	-4	21	-6
CCOc1ccc(Cl)cc1C1NC(=O)NC(C)=C1C(=O)OC (stereo not drawn)	12	/	/	/	13	/
CN(C)CCCNC(=O)c1cc(C(=O)c2ccccc2)c[nH]1	/	28	-5	/	/	-1
CC(C)CCNC(=O)C(c1ccc(O)cc1)N(C(=O)C1COc2ccccc2O1)c1cccc(O)c1 (stereo not drawn)	6	64*	25	7	18	3
Cc1sc(-n2c(C)cc(/C=N/n3cnnc3)c2C)c(C#N)c1C	5	84*	40	-14	14	-7
COc1ccc2cc(CN(Cc3nnnn3CC3CCCO3)C3CCCC3)c(=O)[nH]c2c1 (stereo not drawn)	11	/	/	/	-4	/
O[N+]1=CC=CCC1=S.On1ccccc1=S.[Zn]	118*	/	/	/	-38	/
CC1CN(C(=O)C2CCCCC2)C(C)CN1C(=O)C1CCCCC1 (stereo not drawn)	10	-2	0	-4	-19	1
O=C(O)c1cccc(CSc2nc(-c3ccc(Cl)cc3)cc(C(F)(F)F)n2)c1	12	7	-24	9	64*	0
CCOC(=O)c1ccc2c(c1)n(CCO)c(C)[n+]2CC	12	90*	27	2	5	-5
Oc1cccc2ccc(/C=C/c3ccccc3Br)nc12	/	19	-5	/	/	6
Cn1c(COc2ccccc2)nnc1SCC(=O)N(C1CCCCC1)C1CCCCC1	3	/	/	/	74*	/
CCn1c(SCC(=O)c2[nH]c(C)c(C(C)=O)c2C)nnc1-c1ccccc1	17	75*	33	-14	-25	-6
Cc1ccc(S(=O)(=O)Nc2ccc(Cl)cc2C(=O)c2ccccc2)cc1	7	-48	-19	-2	45	-2
CCCn1nnc(NC(=O)c2cccc(Cl)c2)n1	7	33	-30	1	-45	-7
CO[C@H]1/C=C/O[C@@]2(C)Oc3c(C)c(O)c4c(O)c(c(C=NN5CCN(C)CC5)c(O)c4c3C2=O)NC(=O)/C(C)=C\C=C\[C@H](C)[C@H](O)[C@@H](C)[C@@H](O)[C@@H](C)[C@H](OC(C)=O)[C@@H]1C	/	/	40	/	/	6
Cc1nn(CCc2n[nH]c(=S)n2-c2cccc(Cl)c2)c(C)c1[N+](=O)[O-]	7	93*	32	-3	25	8
CCC(Sc1ccc2nnc(-c3ccc(OC)c(OC)c3)n2n1)C(=O)O (stereo not drawn)	8	60*	24	-11	31	8
Nc1ccccc1-c1n[nH]c(=S)s1	67*	23	4	-16	0	-2
CCOc1cc(NC(=O)c2ccco2)c(OCC)cc1NC(=O)c1ccc(C(C)(C)C)cc1	11	/	/	/	32	/
CC(=O)Nc1ccc2c(c1)C(=Nc1ccc(C(=O)O)cc1)c1ccccc1-2	59*	/	/	/	-7	/
COc1cc(C(=S)N(C)C)ccc1O	10	69*	48	1	-3	-3
CN(C)c1ccc(NC(=O)c2ccc(COc3cccc(Cl)c3)o2)cc1	20	92*	17	-15	-30	2
Cc1cccc(Nc2nc(-c3ccccn3)cs2)n1	6	71*	14	11	-38	5
OC1(c2ccccc2)CCN(Cc2cccc(OCC3CCCO3)c2)C1 (stereo not drawn)	5	/	/	/	-25	/
SMILES	EP2 antag	PHOSPHO1 block	PfGluPho inh	Tb hexokinase	EP2 modulator	HKDC1 inh
CNC(=S)N(Cc1ccco1)Cc1cc2cc(C)cc(C)c2[nH]c1=O	11	/	/	/	-60	/
O=C(/C(=C/O)N=Nc1cccc(C(F)(F)F)c1)c1ccccc1	5	-3	21	-5	62*	10
Cc1nc2ccc(NC(=O)c3cc([N+](=O)[O-])cc([N+](=O)[O-])c3Cl)cc2s1	121*	2	32	3	-2	10
CCCCCC(O)C=CC1C(O)CC(O)C1CC=CCCCC(=O)O (stereo not drawn)	/	/	-4	/	/	/
CSc1nncc(/C(C)=N/O)n1	6	7	-8	-7	4	-4
CCc1cc(=O)oc2c(C)c(OC(C)C(=O)NCCCN3CCOCC3)ccc12 (stereo not drawn)	/	45	-9	/	/	1
Nc1c2c(nc3sc4c(c13)CCCCC4)CCCCC2	8	-2	20	4	-9	19
CCn1c(COc2ccc(C)cc2)nnc1SCc1nc2ccccc2[nH]1	7	94*	20	9	25	20
COc1cc(O)c2c(O)c3c(c4c2c1[C@]1(C4)C(C)=CCCC1(C)C)[C@H](O)[C@@]1(O)CC(=O)C(C(N)=O)=C(O)[C@]1(O)C3=O	51*	/	/	/	28	/
